Experiments:
[1] = biological target: T1, Adrenergic receptor alpha-2 (Rattus norvegicus, UniProt P22086+P19328+P22909); assay: Binding affinity to alpha-2 adrenergic receptor determined by measurement of [3H]yohimbine displacement from rat cortical membrane
T1 sequence (P22086 whole entry): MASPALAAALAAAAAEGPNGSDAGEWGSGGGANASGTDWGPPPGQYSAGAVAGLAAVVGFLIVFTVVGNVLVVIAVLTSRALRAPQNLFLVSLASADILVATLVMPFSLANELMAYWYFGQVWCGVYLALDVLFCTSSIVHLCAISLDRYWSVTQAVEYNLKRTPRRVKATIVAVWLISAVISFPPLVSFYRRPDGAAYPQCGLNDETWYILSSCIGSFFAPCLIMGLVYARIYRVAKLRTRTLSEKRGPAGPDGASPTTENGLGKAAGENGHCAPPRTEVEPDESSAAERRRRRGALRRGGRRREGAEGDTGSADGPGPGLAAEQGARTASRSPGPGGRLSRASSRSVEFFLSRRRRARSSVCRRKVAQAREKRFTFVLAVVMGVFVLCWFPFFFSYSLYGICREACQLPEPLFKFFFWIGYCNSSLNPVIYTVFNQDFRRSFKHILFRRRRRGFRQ
T1 sequence (P19328 whole entry): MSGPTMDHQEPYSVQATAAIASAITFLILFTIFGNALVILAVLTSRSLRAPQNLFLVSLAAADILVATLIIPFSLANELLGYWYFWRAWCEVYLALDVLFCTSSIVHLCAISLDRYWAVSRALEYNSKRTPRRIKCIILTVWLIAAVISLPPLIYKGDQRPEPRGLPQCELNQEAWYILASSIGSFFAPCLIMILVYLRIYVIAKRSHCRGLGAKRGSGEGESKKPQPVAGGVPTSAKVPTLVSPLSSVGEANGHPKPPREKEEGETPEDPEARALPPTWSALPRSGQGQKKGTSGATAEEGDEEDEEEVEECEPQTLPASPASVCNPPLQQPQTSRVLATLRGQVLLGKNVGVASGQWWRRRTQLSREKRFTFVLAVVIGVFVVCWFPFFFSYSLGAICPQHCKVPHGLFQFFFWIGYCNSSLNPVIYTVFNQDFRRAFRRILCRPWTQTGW
T1 sequence (P22909 whole entry): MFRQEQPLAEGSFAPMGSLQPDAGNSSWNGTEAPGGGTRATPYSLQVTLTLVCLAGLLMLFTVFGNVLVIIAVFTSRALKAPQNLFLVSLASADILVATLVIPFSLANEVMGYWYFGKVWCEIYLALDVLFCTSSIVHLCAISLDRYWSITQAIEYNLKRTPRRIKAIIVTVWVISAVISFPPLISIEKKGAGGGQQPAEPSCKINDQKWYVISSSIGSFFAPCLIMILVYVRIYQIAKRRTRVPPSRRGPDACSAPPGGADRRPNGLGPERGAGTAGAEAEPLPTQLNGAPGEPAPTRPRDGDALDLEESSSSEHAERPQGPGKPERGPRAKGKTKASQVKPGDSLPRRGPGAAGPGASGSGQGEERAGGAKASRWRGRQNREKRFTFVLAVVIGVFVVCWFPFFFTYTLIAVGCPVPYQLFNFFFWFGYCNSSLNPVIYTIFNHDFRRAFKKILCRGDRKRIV

[2] = biological target: T2, Adrenergic receptor alpha-1 (Rattus norvegicus, UniProt P15823+P23944+P43140); assay: Binding affinity to alpha-1 adrenergic receptor determined by measurement of [3H]prazosin displacement from rat cortical membrane
T2 sequence (P15823 whole entry): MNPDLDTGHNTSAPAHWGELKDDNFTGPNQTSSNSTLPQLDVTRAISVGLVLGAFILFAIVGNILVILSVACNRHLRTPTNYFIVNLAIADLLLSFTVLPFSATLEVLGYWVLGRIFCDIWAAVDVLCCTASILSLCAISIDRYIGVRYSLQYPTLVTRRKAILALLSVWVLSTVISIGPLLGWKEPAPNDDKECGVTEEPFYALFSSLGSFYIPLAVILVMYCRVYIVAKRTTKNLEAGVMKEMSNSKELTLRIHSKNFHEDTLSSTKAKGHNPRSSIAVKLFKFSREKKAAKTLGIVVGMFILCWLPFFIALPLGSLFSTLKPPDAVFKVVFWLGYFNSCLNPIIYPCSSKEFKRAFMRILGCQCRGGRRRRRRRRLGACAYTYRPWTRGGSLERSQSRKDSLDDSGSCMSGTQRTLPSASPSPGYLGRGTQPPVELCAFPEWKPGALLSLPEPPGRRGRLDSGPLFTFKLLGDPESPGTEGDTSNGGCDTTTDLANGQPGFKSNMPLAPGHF
T2 sequence (P23944 whole entry): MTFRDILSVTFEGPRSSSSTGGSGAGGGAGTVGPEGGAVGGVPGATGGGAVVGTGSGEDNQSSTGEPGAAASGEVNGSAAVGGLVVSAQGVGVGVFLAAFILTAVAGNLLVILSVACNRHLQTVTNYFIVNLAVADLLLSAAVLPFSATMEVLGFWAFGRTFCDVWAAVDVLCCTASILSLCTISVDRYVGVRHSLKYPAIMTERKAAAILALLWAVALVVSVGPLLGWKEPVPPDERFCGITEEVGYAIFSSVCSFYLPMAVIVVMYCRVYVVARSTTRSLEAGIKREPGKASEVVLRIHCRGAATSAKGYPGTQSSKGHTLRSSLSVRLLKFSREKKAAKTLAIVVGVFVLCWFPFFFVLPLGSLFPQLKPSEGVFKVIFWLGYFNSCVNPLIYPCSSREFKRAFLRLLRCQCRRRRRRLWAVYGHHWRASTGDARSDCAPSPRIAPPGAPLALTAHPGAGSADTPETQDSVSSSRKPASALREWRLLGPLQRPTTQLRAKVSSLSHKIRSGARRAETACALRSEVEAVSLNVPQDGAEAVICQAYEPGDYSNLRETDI
T2 sequence (P43140 whole entry): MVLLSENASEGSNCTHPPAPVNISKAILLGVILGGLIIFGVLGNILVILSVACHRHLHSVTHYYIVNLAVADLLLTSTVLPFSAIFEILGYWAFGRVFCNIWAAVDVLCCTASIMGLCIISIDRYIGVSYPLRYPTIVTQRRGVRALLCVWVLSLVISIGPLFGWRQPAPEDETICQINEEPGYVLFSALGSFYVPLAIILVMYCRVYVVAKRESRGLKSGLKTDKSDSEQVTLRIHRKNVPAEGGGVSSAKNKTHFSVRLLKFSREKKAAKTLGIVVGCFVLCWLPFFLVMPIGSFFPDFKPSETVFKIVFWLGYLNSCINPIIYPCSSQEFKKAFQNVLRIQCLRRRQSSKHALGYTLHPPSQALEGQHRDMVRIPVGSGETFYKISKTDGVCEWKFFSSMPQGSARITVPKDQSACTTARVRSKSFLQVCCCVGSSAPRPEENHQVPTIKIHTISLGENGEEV
In short: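 Male Sprague-Dawley rat (150-200 g) cerebral cortex membranes, washed in 50 mM Tris-HCl/0.5 mM EDTA pH 7.4. 250 µg membrane protein incubated with 0.5 nM [3H]prazosin for 30 min at 25 °C in a 0.5 mL volume. Nonspecific binding defined by 10 µM phentolamine. IC50 estimated graphically; Ki calculated by Cheng-Prusoff.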

[3] = biological target: T3, Adrenergic receptor alpha-2 (Rattus norvegicus) (UniProt P22086+P19328+P22909)
[4] = biological target: T3, Adrenergic receptor alpha-2 (Rattus norvegicus); remark: listed apart in the source
Cavia porcellus = species: Cavia porcellus; assay: In vitro reversal of inhibitory effect of UK - 14304 on the contractile response of guinea pig ileum to field stimulation.; format: functional, organism-based; conditions: read-out: pA2 (converted)
In short: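 Ileum from female Dunkin-Hartley guinea pigs (250-300 g) held in Tyrode solution at 37 °C, gassed with O2, under 1 g tension. Field stimulation at 0.1 Hz (1-ms pulses, supramaximal voltage), with isometric contractions recorded. Cumulative UK-14304 curves were run, the second taken as control. Antagonist was then applied for 40 min before repeat agonist curves.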

Structure (SMILES) | Log Ki [1] | Log Ki [2] | ID50 [3] | ID50 [4] | Kb (Cavia porcellus)
COCCS(=O)(=O)N1CCC[C@@H]2CN3CCc4ccccc4[C@@H]3C[C@@H]21 | -8.63 | -5.13 | 0.062 mg/kg | 0.24 mg/kg | –
CC(C)CS(=O)(=O)N1CCC[C@@H]2CN3CCc4cc5c(cc4[C@@H]3C[C@@H]21)OCO5 | -8.17 | -5.04 | 0.062 mg/kg | 0.44 mg/kg | –
CCCCS(=O)(=O)N1CCC[C@@H]2CN3CCc4ccccc4[C@@H]3C[C@@H]21 | -8.9 | -5.64 | 0.036 mg/kg | 0.9 mg/kg | 1.26 nM
COC(=O)[C@@H]1[C@H]2C[C@H]3c4[nH]c5ccccc5c4CCN3C[C@@H]2CC[C@@H]1O | – | – | 0.185 mg/kg | 2.8 mg/kg | –
c1ccc2c(c1)OCC(C1=NCCN1)O2 (centres undefined) [IDAZOXAN] | – | – | 0.017 mg/kg | 1.2 mg/kg | 3.98 nM
O=S(=O)(c1ccccc1)N1CCC[C@@H]2CN3CCc4ccccc4[C@@H]3C[C@@H]21 | -8.81 | -5.31 | 0.053 mg/kg | > 10 mg/kg | –
CC(C)CS(=O)(=O)N1CCC[C@@H]2CN3CCc4ccccc4[C@@H]3C[C@@H]21 | -8.77 | -5.37 | 0.034 mg/kg | 0.85 mg/kg | 0.316 nM
CS(=O)(=O)N1CCC[C@@H]2CN3CCc4cc5c(cc4[C@@H]3C[C@@H]21)OCCO5 | -8.8 | -5.02 | 0.13 mg/kg | 1.4 mg/kg | –
COc1ccc(S(=O)(=O)N2CCC[C@@H]3CN4CCc5ccccc5[C@@H]4C[C@@H]32)cc1 | -9.34 | -5.31 | 0.18 mg/kg | > 3 mg/kg | 1.58 nM
CCCS(=O)(=O)N1CCC[C@@H]2CN3CCc4ccccc4[C@@H]3C[C@@H]21 | -8.73 | -5.29 | 0.019 mg/kg | 1.4 mg/kg | 0.398 nM
O=S(=O)(CCO)N1CCC[C@@H]2CN3CCc4ccccc4[C@@H]3C[C@@H]21 | -8.16 | -4.89 | 0.046 mg/kg | 1.34 mg/kg | –

Second part, led by results:

Log Ki [1] | Log Ki [2] | ID50 [3] | ID50 [4] | Structure (SMILES) | Kb (Cavia porcellus)
-8.77 | -5.26 | 0.0125 mg/kg | 1.2 mg/kg | CS(=O)(=O)N1CCC[C@@H]2CN3CCc4ccccc4[C@@H]3C[C@@H]21 | –
– | – | 0.0065 mg/kg | 0.095 mg/kg | COc1ccc2c(c1)CCN1C[C@H]3CCCN(S(C)(=O)=O)[C@@H]3C[C@@H]21 | 0.2 nM
-9.18 | -5.14 | 0.06 mg/kg | 0.76 mg/kg | CS(=O)(=O)N1CCC[C@@H]2CN3CCc4cc5c(cc4[C@@H]3C[C@@H]21)OCO5 | 1 nM
-8.97 | -5.57 | 0.027 mg/kg | 0.17 mg/kg | COc1ccc2c(c1)CCN1C[C@H]3CCCN(S(=O)(=O)N(C)C)[C@@H]3C[C@@H]21 | 0.501 nM
-6.32 | < -5 | > 10 mg/kg | > 10 mg/kg | COc1ccc2c(c1)CCN1C[C@@H]3CCCN(S(C)(=O)=O)[C@@H]3C[C@H]21 | 316 nM
-9.22 | -5.03 | 0.09 mg/kg | 0.3 mg/kg | COCCS(=O)(=O)N1CCC[C@@H]2CN3CCc4cc(OC)ccc4[C@@H]3C[C@@H]21 | –
-8.65 | -5.48 | – | – | COc1cccc2c1[C@@H]1C[C@H]3[C@H](CCCN3S(C)(=O)=O)CN1CC2 | –
-8.3 | -5.35 | – | – | COc1ccc2c(c1Br)CCN1C[C@H]3CCCN(S(C)(=O)=O)[C@@H]3C[C@@H]21 | –
-8.01 | -4.46 | 0.38 mg/kg | 1.6 mg/kg | COc1cc2c(cc1OC)[C@@H]1C[C@H]3[C@H](CCCN3S(C)(=O)=O)CN1CC2 | –
-7.25 | -5.65 | – | – | CS(=O)(=O)N1CCC[C@H]2CN3CCc4ccccc4[C@@H]3C[C@@H]21 | –
-8.77 | -5.41 | 0.022 mg/kg | 0.41 mg/kg | COc1ccc2c(c1)CCN1C[C@H]3CCCN(S(=O)(=O)CC(C)C)[C@H]3C[C@@H]21 | –
-9.19 | -5.32 | – | – | CS(=O)(=O)N1CCC[C@@H]2CN3CCc4cc5c(cc4[C@@H]3C[C@H]21)OCO5 | –
-7.94 | -4.42 | – | – | COc1ccc2c(c1OC)CCN1C[C@H]3CCCN(S(C)(=O)=O)[C@H]3C[C@@H]21 | –

Source: ChEMBL document CHEMBL1125249, “Structure-affinity relationships of 12-sulfonyl derivatives of 5,8,8a,9,10,11,12,12a,13,13a-decahydro-6H-isoquino[2,1-g][1 ,6] naphthyridines at alpha-adrenoceptors” (J Med Chem, 1991)
